Results: ChEMBL document CHEMBL4680268, “Pharmacomodulations of the benzoyl-thiosemicarbazide scaffold reveal antimicrobial agents targeting d-alanyl-d-alanine ligase in bacterio” (Eur J Med Chem, 2020)
pIC50, pKi: −log10 of the molar value. Converted amounts (≈) assume the structure as drawn. The source made the active and inactive calls. No cut-off for these calls is given here.

Columns and labels:
[1] = Inhibition of recombinant Enterococcus faecalis C-terminal His6-tagged DdlB expressed in Escherichia coli LMG194 using D-Ala as substrate preincubated with enzyme for 30 mins followed by substrate addition and measured after 20 mins by malachite green based colorimetric analysis
Summary of the method: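 DdlB (20 mg/L) malachite green phosphate assay: enzyme, inhibitor and 500 µM ATP preincubated 30 min at 30 °C in Tris-HCl pH 7.4 buffer with MgCl₂, KCl and 10% DMSO, then 1 mM D-Ala for 20 min; A650 read. IC₅₀ from 11 concentrations, also run with 0.01% Triton X-100; mean ± SD of triplicates, n ≥ 2; EC₅₀ given where maximal inhibition stayed below 50%.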

[2] = tested on: Staphylococcus aureus; experiment: Antibacterial activity against Staphylococcus aureus ATCC 25923 assessed as reduction in bacterial growth incubated for 18 to 24 hrs by broth microdilution method; assay type: functional; conditions: time 18-24 hrs
[3] = tested on: Enterococcus faecalis; experiment: Antibacterial activity against Enterococcus faecalis ATCC 29212 assessed as reduction in bacterial growth incubated for 18 to 24 hrs by broth microdilution method; assay type: functional; conditions: time 18-24 hrs
[4] = tested on: Enterococcus faecalis; experiment: Antibacterial activity against vancomycin resistant Enterococcus faecalis BM4390 harboring VanB mutant with inactive Ddl and constitutive expression of D-Ala-D-Lac assessed as reduction in bacterial growth incubated for 18 to 24 hrs by broth microdilution method; assay type: functional; conditions: time 18-24 hrs
Summary of the method: (§1)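 Broth microdilution in cation-adjusted Mueller-Hinton broth per CLSI; inoculum 10⁶ bacteria/mL. Two-fold serial dilutions, compound in broth with 5% DMSO mixed 1:1 with bacterial suspension, giving 2.5% DMSO final. Top concentration 0.1, 0.4 or 0.8 mM depending on solubility. Incubated 18–24 h at 37 °C. MIC = lowest concentration preventing visible growth.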

[5] = tested on: Enterococcus faecalis; experiment: Antibacterial activity against vancomycin resistant Enterococcus faecalis JH2-2::C1 harboring constitutive expression of Ddl and vanB ligase assessed as reduction in bacterial growth incubated for 18 to 24 hrs by broth microdilution method; assay type: functional; conditions: time 18-24 hrs; summary of the method: as §1
[6] = tested on: Enterococcus faecalis; experiment: Antibacterial activity against vancomycin resistant Enterococcus faecalis BM4575 harboring VanE genotype, constitutive expression of Ddl and VanE D-Ala-D-Ser ligase assessed as reduction in bacterial growth incubated for 18 to 24 hrs by broth microdilution method; assay type: functional; conditions: time 18-24 hrs; summary of the method: as §1
[7] = tested on: Staphylococcus aureus; experiment: Antibacterial activity against methicillin resistant and vancomycin intermediate resistant Staphylococcus aureus MU50 assessed as reduction in bacterial growth incubated for 18 to 24 hrs by broth microdilution method; assay type: functional; conditions: time 18-24 hrs; summary of the method: as §1
[8] = tested on: Staphylococcus aureus; experiment: Antibacterial activity against methicillin and linezolid resistant Staphylococcus aureus NRS119 assessed as reduction in bacterial growth incubated for 18 to 24 hrs by broth microdilution method; assay type: functional; conditions: time 18-24 hrs; summary of the method: as §1
[9] = tested on: Staphylococcus aureus; experiment: Antibacterial activity against community-acquired methicillin and erythromycin resistant Staphylococcus aureus SA325 assessed as reduction in bacterial growth incubated for 18 to 24 hrs by broth microdilution method; assay type: functional; conditions: time 18-24 hrs; summary of the method: as §1
[10] = tested on: Staphylococcus aureus; experiment: Antibacterial activity against hospital-acquired methicillin/ciprofloxacin and moxifloxacin resistant Staphylococcus aureus SA481 assessed as reduction in bacterial growth incubated for 18 to 24 hrs by broth microdilution method; assay type: functional; conditions: time 18-24 hrs; summary of the method: as §1
[11] = tested on: Staphylococcus aureus; experiment: Antibacterial activity against hospital-acquired vancomycin resistant Staphylococcus aureus VRS-1 assessed as reduction in bacterial growth incubated for 18 to 24 hrs by broth microdilution method; assay type: functional; conditions: time 18-24 hrs; summary of the method: as §1
[12] = tested on: Staphylococcus aureus; experiment: Bacteriostatic activity against Staphylococcus aureus ATCC 25923 assessed as reduction in bacterial growth at 1 and 2 times MIC measured upto 24 hrs by time kill assay; assay type: functional, organism-based; conditions: time hrs <=24
Summary of the method: (§2)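 S. aureus ATCC 25923 grown overnight in CAMHB, pelleted, resuspended; compound added at 1, 2 or 5× MIC to give 10⁶ CFU/mL start with 5% DMSO (DMSO-only control). Sampled at 0, 5, 15, 30 min, 1, 2, 7, 24 h; 10-fold PBS dilutions plated on charcoal TSA, counted after 24 h at 37 °C. Bactericidal = ≥3-log₁₀ drop in 24 h; triplicate, mean ± SD.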

[13] = tested on: Cell membrane; experiment: Disruption of bacterial cell membrane in Staphylococcus aureus ATCC 25923 assessed as increase in PI uptake at 5 times MIC measured every 10 mins for 1 hr by PI dye based spectrophotometry
Summary of the method: (§3)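 Mid-log S. aureus ATCC 25923 (grown in MHB from OD₆₀₀ 0.05) washed into BET buffer (pH 7.5) at 1.11×10⁶ CFU/mL with 12 nM propidium iodide; compound at 1, 2, 5× MIC, 5% DMSO final. SDS 0.5% positive, buffer negative control. Fluorescence (ex 532/em 620 nm) read in the dark every 10 min for 2 h; triplicate.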

[14] = tested on: THP-1; experiment: Cytotoxicity against human THP-1 cells assessed as reduction in cell viability at 1 times MIC measured after 1 to 2 hrs by trypan blue exclusion assay; assay type: cell-based; conditions: time 1-2 hrs
Summary of the method: (§4)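 Aliquots taken at 1, 2, 6, 24 h, mixed 1:1 with 0.4% Trypan blue for 5 min; percent blue-stained cells counted by light microscopy. DMSO control; triplicate, mean ± SD.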

[15] = Cytotoxicity against human THP-1 cells assessed as reduction in cell viability at 2 times MIC measured after 1 to 2 hrs by trypan blue exclusion assay; assay type: cell-based; conditions: time 1-2 hrs, read-out: INH; summary of the method: as §4
[16] = tested on: Staphylococcus aureus; experiment: Inhibition of Ddl in Staphylococcus aureus ATCC 25923 assessed as increase in D-Ala/D-Ala-D-Ala ratio at 2 times MIC incubated for 30 mins by UHPLC-MS/MS analysis
Summary of the method: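 Log-phase S. aureus ATCC 25923 in MHB with 5% DMSO (from OD₆₀₀ 0.05) treated with compound at 2× MIC for 0–30 min; untreated and D-cycloserine 2× MIC controls. Cells chilled, pelleted, washed in M9, lysed in ice-cold MeOH/H₂O/formic acid 80:20:0.1, supernatants derivatized with Marfey's reagent in triplicate; L-Ala, D-Ala, D-Ala-D-Ala quantified by UPLC-MS/MS.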

[17] = tested on: Klebsiella pneumoniae; experiment: Antibacterial activity against Klebsiella pneumoniae ATCC700603 assessed as reduction in bacterial growth incubated for 18 to 24 hrs by broth microdilution method; assay type: functional, organism-based; conditions: 700603, time 18-24 hrs
Summary of the method: (§5)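 Microdilution in cation-adjusted Mueller-Hinton broth per CLSI; two-fold compound series in CAMHB with 5% DMSO mixed 1:1 with bacterial suspension, giving 10⁶ bacteria/mL inoculum and 2.5% DMSO final. Top concentrations 0.1, 0.4 or 0.8 mM depending on solubility. Incubated 18–24 h at 37 °C; MIC read as lowest concentration preventing visible growth.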

[18] = tested on: Escherichia coli; experiment: Antibacterial activity against Escherichia coli ATCC 25922 assessed as reduction in bacterial growth incubated for 18 to 24 hrs by broth microdilution method; assay type: functional, organism-based; conditions: time 18-24 hrs; summary of the method: as §5
[19] = tested on: Pseudomonas aeruginosa; experiment: Antibacterial activity against Pseudomonas aeruginosa PAO1 assessed as reduction in bacterial growth incubated for 18 to 24 hrs by broth microdilution method; assay type: functional, organism-based; conditions: time 18-24 hrs; summary of the method: as §5
[20] = tested on: Staphylococcus aureus; experiment: Bactericidal activity against Staphylococcus aureus ATCC 25923 assessed as reduction in bacterial growth at 5 times MIC measured after 7 hrs by time kill assay; assay type: functional, organism-based; summary of the method: as §2
[21] = tested on: Cell membrane; experiment: Disruption of bacterial cell membrane in Staphylococcus aureus ATCC 25923 assessed as reduction in bacterial colonies at 5X MIC measured after 2 hrs by time-kill kinetics assay
[22] = Solubility of the compound in 1% DMSO at 5XMIC against Staphylococcus aureus ATCC 25923; assay type: physicochemical
[23] = tested on: Staphylococcus aureus; experiment: Bactericidal activity against Staphylococcus aureus ATCC 25923 assessed as reduction in bacterial growth at 5 times MIC measured after 24 hrs by time kill assay; assay type: functional, organism-based; summary of the method: as §2
[24] = tested on: Cell membrane; experiment: Disruption of bacterial cell membrane in Staphylococcus aureus ATCC 25923 assessed as increase in PI uptake by measuring increase in fluorescence intensity at 5 times MIC measured every 10 mins for 2 hrs by PI dye based spectrophotometry; summary of the method: as §3
[25] = tested on: THP-1; experiment: Cytotoxicity against human THP-1 cells assessed as reduction in cell viability at 2 to 5 times MIC measured after 6 hrs by trypan blue exclusion assay; assay type: cell-based; conditions: thp-1, 6 h; summary of the method: as §4
[26] = tested on: THP-1; experiment: Cytotoxicity against human THP-1 cells assessed as reduction in cell viability at 1 times MIC measured after 6 hrs by trypan blue exclusion assay; assay type: cell-based; conditions: thp-1, 6 h; summary of the method: as §4
[27] = tested on: Cell membrane; experiment: Disruption of bacterial cell membrane in Staphylococcus aureus ATCC 25923 assessed as increase in PI uptake at 1 to 5 times MIC measured every 10 mins for 2 hrs by PI dye based spectrophotometry; summary of the method: as §3
[28] = Inhibition of Ddl in Streptococcus faecalis ATCC 8043 using D-[1-14C]-alanine as substrate preincubated with enzyme for 40 mins followed by substrate and addition and measured after 30 mins by TLC analysis; design: species or system Enterococcus faecalis

SMILES | pIC50 [1] | MIC [2] | MIC [3] | MIC [4] | MIC [5] | MIC [6] | MIC [7] | MIC [8] | MIC [9] | MIC [10] | MIC [11] | Activity [12] | Activity [14] | cytotoxicity at 2 x MIC [15] | inhibition [16] | Activity [17] | Activity [18] | Activity [19] | Activity [21] | other results
Oc1ccccc1-c1n[nH]c(=S)n1-c1ccc(Cl)c(Cl)c1 | 3.52 | 400 µM (≈ 135 µg/mL) | 400 µM (≈ 135 µg/mL) | > 800 µM | 400 µM (≈ 135 µg/mL) | 400 µM (≈ 135 µg/mL) | 400 µM (≈ 135 µg/mL) | 400 µM (≈ 135 µg/mL) | 400 µM (≈ 135 µg/mL) | 800 µM (≈ 271 µg/mL) | 400 µM (≈ 135 µg/mL) | Active | Non-Toxic | 5% | Active | inactive | inactive | inactive | 2 log10CFU/ml | Activity [13]: Active; Activity [20]: Active; solubility [22]: Insoluble
Oc1ccccc1/C=N/NC(=S)Nc1ccc(Cl)c(Cl)c1 | 5.83 | 12.5 µM (≈ 4.25 µg/mL) | 12.5 µM (≈ 4.25 µg/mL) | 6.25 µM (≈ 2.13 µg/mL) | 3.12 µM (≈ 1.06 µg/mL) | 6.25 µM (≈ 2.13 µg/mL) | 25 µM (≈ 8.51 µg/mL) | 12.5 µM (≈ 4.25 µg/mL) | 25 µM (≈ 8.51 µg/mL) | 25 µM (≈ 8.51 µg/mL) | 12.5 µM (≈ 4.25 µg/mL) | Active | Non-Toxic | 5% | Active | inactive | inactive | inactive | < 1 log10CFU/ml | Activity [23]: Active; Activity [24]: 15 RFU; Activity [25]: Toxic; Activity [26]: Non-Toxic
N[C@H]1CONC1=O [LEVCYCLOSERINE] | 3.58 | 313 µM (≈ 32 µg/mL) | 1250 µM (≈ 128 µg/mL) | 5020 µM (≈ 512 µg/mL) | 5020 µM (≈ 512 µg/mL) | > 5020 µM | 627 µM (≈ 64 µg/mL) | 627 µM (≈ 64 µg/mL) | 1250 µM (≈ 128 µg/mL) | 1250 µM (≈ 128 µg/mL) | 157 µM (≈ 16 µg/mL) |  |  |  | Active |  |  |  |  | Activity [27]: inactive
C[C@@H](CP(=O)(O)[C@@H](C)N)C(=O)O |  |  |  |  |  |  |  |  |  |  |  |  |  |  |  |  |  |  |  | pKi [28]: 5.40
